Data from BindingDB's records for doi:10.1021/jm990004i (Imperial College, 1999).

Molecular target: T1, Carboxypeptidase G2 (Pseudomonas aeruginosa (strain ATCC 15692 / DSM 22644 / CIP 104116 / JCM 14847 / LMG 12228 / 1C / PRS 101 / PAO1), UniProt Q9I056)
T1 sequence (Q9I056 whole entry): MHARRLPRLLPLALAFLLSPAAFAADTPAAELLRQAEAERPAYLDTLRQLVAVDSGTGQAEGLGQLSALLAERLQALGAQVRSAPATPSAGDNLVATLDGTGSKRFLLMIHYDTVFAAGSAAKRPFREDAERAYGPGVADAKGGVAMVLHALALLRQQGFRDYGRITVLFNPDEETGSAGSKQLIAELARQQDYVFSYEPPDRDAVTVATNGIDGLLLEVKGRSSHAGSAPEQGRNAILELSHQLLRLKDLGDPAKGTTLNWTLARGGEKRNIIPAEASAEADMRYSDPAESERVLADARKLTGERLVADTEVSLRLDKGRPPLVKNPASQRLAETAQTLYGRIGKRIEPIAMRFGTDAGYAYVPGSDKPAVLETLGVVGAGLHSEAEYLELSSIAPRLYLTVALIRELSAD
Assay: Inhibitory activity against bacterial carboxypeptidase G2 by Dixon plot assay
Summary of the method: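 Bacterial CPG2 (10 μL stock, 0.1 U) started with 990 μL methotrexate solutions at several concentrations plus inhibitor 0–3.0 μM, in 0.1 M Tris-HCl pH 7.3 with 0.1 mM ZnCl2, 37 °C. Initial rate of absorbance decrease at 320 nm (methotrexate ε 8300). Apparent Ki read from Dixon plot of 1/V against inhibitor concentration.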

Ki | SMILES
165000 nM | O=C(O)CCC(NC(=O)Sc1cc[n+]([O-])cc1)C(=O)O (stereo unspecified) [2-(1-Oxy-pyridin-4-ylsulfanylcarbonylamino)-pentanedioic acid]
2500 nM | Nc1cccc(SC(=O)NC(CCC(=O)O)C(=O)O)c1 (stereo unspecified) [2-(3-Amino-phenylsulfanylcarbonylamino)-pentanedioic acid]
1070 nM | COc1cccc(SC(=O)NC(CCC(=O)O)C(=O)O)c1 (stereo unspecified) [2-(3-Methoxy-phenylsulfanylcarbonylamino)-pentanedioic acid]
5800 nM | Nc1ccc(SC(=O)NC(CCC(=O)O)C(=O)O)cc1 (stereo unspecified) [2-(4-Amino-phenylsulfanylcarbonylamino)-pentanedioic acid]
1050 nM | Cc1ccc(SC(=O)NC(CCC(=O)O)C(=O)O)cc1 (stereo unspecified) [2-p-Tolylsulfanylcarbonylamino-pentanedioic acid]
300 nM | COc1ccc(SC(=O)N[C@H](CCC(=O)O)C(=O)O)cc1 [(R)-2-(4-Methoxy-phenylsulfanylcarbonylamino)-pentanedioic acid]
